Measurements taken from ChEMBL document CHEMBL1150789, “Antiplasmodial activity of aryltetralone lignans from Holostylis reniformis” (Antimicrob Agents Chemother, 2007).

Legend:
Plasmodium falciparum = assay: Antiplasmodial activity growth inhibition of chloroquine-resistant Plasmodium falciparum BHz 26/86 after 72 hrs; assay type: functional, organism-based; settings: BHz 26/86, 72 h
Method in brief: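 Chloroquine-resistant Amazon isolate in continuous culture on human AB+ or A+ erythrocytes, RPMI 1640 + 10% human serum. Sorbitol-synchronized trophozoites at 1–2% parasitemia, 2.5% hematocrit. Compounds in 0.02% Tween 20, tested at 0.02 to 20 μM, 37°C. Growth inhibition versus drug-free control from blinded smear reading. IC50/IC90 by linear interpolation. Triplicate, three repeats.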

[1] = Toxicity against human HepG2A16 cells assessed as cell death at 450 ug/ml by MTT method; assay type: cell-based

Structure (SMILES) | IC90 (Plasmodium falciparum) [nM] | Activity [1] [%] | IC50 (Plasmodium falciparum) [nM]
CCN(CC)CCCC(C)Nc1ccnc2cc(Cl)ccc12 (centres undefined) [CHLOROQUINE] | 700 |  | 
COc1ccc([C@@H]2c3cc(OC)c(OC)cc3C(=O)[C@@H](C)[C@@H]2C)cc1OC | 4600 | 30 | 320
COc1ccc([C@@H]2c3cc4c(cc3C(=O)[C@@H](C)[C@H]2C)OCO4)cc1OC | 19700 | 30 | 8000
COc1ccc([C@@H]2c3cc(OC)c(OC)cc3C(=O)[C@@H](C)[C@H]2C)cc1OC | 2610 | 30 | 630
COc1cc2c(cc1OC)[C@@H](c1ccc3c(c1)OCO3)[C@H](C)[C@H](C)C2=O | > 140000 | 30 | > 140000
COc1ccc([C@@H]2c3cc(OC)c(OC)cc3C(=O)[C@H](C)[C@H]2C)cc1OC | 3000 | 30 | 200
COc1cc2c(cc1OC)[C@@H](c1ccc3c(c1)OCO3)[C@@H](C)[C@H](C)C2=O | 3350 | 30 | 260
